Results as given in ChEMBL document CHEMBL4706664, “Rational drug design of 6-substituted 4-anilino-2-phenylpyrimidines for exploration of novel ABCG2 binding site” (Eur J Med Chem, 2021).

Tests used:
[1] = molecular target: T1, Broad substrate specificity ATP-binding cassette transporter ABCG2 (Homo sapiens, UniProt Q9UNQ0); experiment: Inhibition of ABCG2 (unknown origin) expressed in MDCK-II cells assessed as reduction in pheophorbide A efflux measured after 2 hrs by flow cytometry; type: cell-based
T1 sequence (Q9UNQ0 whole entry): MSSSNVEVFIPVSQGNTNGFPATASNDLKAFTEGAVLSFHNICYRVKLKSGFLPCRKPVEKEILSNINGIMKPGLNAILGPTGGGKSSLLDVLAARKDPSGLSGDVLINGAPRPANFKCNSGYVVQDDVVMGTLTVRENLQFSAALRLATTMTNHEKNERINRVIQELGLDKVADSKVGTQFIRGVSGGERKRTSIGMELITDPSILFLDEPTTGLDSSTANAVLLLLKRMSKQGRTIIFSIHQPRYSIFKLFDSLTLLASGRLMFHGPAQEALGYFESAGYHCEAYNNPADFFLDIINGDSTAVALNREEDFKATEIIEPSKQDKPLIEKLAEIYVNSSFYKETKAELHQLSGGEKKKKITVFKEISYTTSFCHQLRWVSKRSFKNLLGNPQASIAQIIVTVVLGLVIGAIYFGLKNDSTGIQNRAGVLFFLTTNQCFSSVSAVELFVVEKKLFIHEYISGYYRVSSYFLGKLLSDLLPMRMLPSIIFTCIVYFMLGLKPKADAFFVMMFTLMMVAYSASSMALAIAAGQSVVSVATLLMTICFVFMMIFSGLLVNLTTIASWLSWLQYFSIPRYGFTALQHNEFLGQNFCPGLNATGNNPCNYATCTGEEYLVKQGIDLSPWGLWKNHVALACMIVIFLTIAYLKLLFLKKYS
How it was run: (§1)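 Pheophorbide A accumulation in MDCK II BCRP cells, about 45,000 cells/well in Krebs-HEPES buffer pH 7.4. Compound dilutions were prepared at 0.316–100 µM, and 20 µL of 5 µM pheophorbide A was added. Incubated 2 h at 37 °C, 5% CO2. Fluorescence read by flow cytometry (ex 488 nm, em 695/50 nm). IC50 and Imax are mean ± SEM of at least three independent experiments.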

ABCG2 [2] = molecular target: T2, ABCG2 (Homo sapiens, UniProt Q9UNQ0); experiment: Inhibition of ABCG2 (unknown origin) expressed in MDCK-II cells assessed as reduction in pheophorbide A efflux measured after 2 hrs by flow cytometry relative to Ko143; type: cell-based; details: MDCK-II cells expressing ABCG2, probe pheophorbide A, read-out: Imax; how it was run: as §1
T2 sequence (Q9UNQ0 whole entry): T1 sequence (Q9UNQ0 whole entry)

ABCC1 = ABCC1 (Homo sapiens, UniProt P33527); experiment: Inhibition of ABCC1 (unknown origin) expressed in human NCI-H69AR cells assessed as reduction in calcein AM efflux at 10 uM preincubated for 30 mins followed by calcein AM addition and measured at 60 secs interval for 1 hr by fluorescence assay relative to control; type: cell-based; details: NCI-H69AR cells expressing ABCC1, probe calcein AM, time 90 min
Sequence of ABCC1 (P33527 whole entry): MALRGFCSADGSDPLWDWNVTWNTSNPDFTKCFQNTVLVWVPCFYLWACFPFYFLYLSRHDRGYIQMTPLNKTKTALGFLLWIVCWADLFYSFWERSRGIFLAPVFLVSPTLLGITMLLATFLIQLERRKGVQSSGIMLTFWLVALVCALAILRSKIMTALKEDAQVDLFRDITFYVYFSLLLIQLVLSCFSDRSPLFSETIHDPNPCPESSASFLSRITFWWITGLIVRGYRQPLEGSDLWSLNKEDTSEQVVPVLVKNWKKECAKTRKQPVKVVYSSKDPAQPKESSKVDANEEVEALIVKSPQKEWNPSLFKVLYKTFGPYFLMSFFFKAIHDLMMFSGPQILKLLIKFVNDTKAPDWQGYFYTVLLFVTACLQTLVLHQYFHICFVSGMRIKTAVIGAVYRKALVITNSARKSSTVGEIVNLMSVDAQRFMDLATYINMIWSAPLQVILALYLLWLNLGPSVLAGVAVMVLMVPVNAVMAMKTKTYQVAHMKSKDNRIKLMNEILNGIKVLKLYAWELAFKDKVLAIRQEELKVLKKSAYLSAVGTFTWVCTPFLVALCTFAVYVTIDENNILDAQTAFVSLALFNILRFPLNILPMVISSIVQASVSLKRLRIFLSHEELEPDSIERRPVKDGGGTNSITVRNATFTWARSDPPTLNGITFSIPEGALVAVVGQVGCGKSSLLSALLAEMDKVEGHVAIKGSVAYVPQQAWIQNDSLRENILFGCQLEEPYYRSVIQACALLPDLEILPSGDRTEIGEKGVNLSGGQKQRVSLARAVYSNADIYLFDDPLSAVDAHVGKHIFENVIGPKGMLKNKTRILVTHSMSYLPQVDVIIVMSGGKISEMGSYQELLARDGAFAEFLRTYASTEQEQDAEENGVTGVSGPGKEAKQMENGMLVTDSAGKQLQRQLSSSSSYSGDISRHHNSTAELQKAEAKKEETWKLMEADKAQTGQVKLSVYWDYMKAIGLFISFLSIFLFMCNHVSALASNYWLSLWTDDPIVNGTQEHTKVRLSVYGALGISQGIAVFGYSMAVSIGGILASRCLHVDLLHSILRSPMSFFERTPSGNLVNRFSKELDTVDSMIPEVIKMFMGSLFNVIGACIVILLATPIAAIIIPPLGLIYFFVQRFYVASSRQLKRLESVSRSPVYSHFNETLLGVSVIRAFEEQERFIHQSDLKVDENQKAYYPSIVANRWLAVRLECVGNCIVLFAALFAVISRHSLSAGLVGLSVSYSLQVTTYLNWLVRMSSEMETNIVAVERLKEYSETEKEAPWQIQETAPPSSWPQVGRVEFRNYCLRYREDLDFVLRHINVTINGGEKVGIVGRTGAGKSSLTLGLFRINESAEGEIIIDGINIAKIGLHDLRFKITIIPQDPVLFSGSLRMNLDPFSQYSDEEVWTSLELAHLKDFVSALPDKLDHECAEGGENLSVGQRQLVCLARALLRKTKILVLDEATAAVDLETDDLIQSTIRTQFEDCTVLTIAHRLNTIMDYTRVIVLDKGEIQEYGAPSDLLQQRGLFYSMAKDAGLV

[3] = molecular target: ATP-dependent translocase ABCB1 (Homo sapiens, UniProt P08183); experiment: Inhibition of ABCB1 (unknown origin) expressed in human A2780 ADR cells assessed as reduction in calcein AM efflux preincubated for 30 mins followed by calcein AM addition and measured at 60 secs interval for 1 hr by fluorescence assay; type: cell-based
Sequence of ATP-dependent translocase ABCB1 (P08183 whole entry): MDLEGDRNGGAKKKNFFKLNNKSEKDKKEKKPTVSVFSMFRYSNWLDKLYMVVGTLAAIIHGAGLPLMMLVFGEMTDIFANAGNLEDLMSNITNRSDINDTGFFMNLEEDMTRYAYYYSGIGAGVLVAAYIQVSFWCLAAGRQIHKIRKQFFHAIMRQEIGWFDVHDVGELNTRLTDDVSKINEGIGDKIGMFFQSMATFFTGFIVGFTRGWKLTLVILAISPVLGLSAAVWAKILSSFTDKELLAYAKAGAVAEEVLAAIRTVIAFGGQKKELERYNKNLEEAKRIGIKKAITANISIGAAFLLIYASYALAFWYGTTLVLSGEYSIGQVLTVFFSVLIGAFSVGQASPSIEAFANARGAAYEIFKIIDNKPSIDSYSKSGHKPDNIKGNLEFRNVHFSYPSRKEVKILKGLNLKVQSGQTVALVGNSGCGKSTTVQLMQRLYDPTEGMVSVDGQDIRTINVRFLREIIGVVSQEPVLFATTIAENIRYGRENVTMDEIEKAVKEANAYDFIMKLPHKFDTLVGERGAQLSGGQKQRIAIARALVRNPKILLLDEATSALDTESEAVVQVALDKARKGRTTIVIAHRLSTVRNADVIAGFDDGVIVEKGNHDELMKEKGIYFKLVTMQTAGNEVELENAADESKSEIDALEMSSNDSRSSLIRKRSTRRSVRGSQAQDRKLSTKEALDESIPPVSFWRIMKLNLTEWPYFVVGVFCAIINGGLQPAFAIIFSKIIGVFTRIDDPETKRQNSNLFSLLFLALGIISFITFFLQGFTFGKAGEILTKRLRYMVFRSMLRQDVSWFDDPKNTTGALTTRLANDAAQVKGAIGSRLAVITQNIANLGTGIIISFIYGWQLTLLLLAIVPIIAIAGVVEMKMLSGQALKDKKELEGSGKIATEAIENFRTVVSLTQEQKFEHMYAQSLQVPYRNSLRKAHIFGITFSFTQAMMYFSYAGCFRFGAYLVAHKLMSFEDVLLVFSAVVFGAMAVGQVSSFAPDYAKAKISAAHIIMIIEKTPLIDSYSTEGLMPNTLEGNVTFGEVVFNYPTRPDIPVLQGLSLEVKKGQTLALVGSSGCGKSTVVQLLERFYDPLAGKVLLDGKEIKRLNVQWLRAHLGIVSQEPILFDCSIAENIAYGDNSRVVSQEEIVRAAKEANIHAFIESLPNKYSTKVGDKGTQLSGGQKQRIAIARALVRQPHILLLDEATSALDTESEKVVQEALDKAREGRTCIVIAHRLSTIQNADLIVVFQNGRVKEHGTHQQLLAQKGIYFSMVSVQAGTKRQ
How it was run: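 Calcein AM accumulation in A2780/ADR cells (30,000/well, Krebs-HEPES buffer pH 7.4). Cells preincubated with compound 30 min at 37 °C, 5% CO2. Then 20 µL of 3.125 µM calcein AM added. Fluorescence (ex 485/em 520 nm) read every 60 s for 1 h. […] Screening at 10 µM.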

ABCG2 [4] = experiment: Therapeutic index, ratio of GI50 for cytotoxicity against ABCG2 overexpressing MDCK-II cells to IC50 for inhibition of ABCG2 (unknown origin) expressed in MDCK-II cells; details: dog
[5] = Cytotoxicity against wild-type MDCK-II cells assessed as reduction in cell viability measured after 72 hrs by MTT assay; type: cell-based, Canis lupus familiaris; details: dog
How it was run: (§2)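 MTT cell viability. Compound dilution series prepared in culture medium at 3.16 µM to 1 mM (dilution stock; added 20 µL to 180 µL cells). Seeding per well: MDCK II and MDCK II BCRP 2000, A2780 and A2780/ADR 8000, H69AR 20,000. Incubated 72 h, 37 °C, 5% CO2. MTT 5 mg/mL added for 60 min, formazan dissolved in DMSO, absorbance 570 nm (690 nm background). Medium = 100%, 10% DMSO = 0% viability. GI50 by four-parameter logistic fit. Mean ± SEM of at least three independent experiments.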

ABCB1 = ABCB1 (Homo sapiens, UniProt P08183); experiment: Inhibition of ABCB1 (unknown origin) expressed in human A2780 ADR cells assessed as reduction in calcein AM efflux at 10 uM preincubated for 30 mins followed by calcein AM addition and measured at 60 secs interval for 1 hr by fluorescence assay relative to control; type: cell-based; details: A2780 ADR cells expressing ABCB1, probe calcein AM, time 90 min
Sequence of ABCB1 (P08183 whole entry): as above
How it was run: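 Calcein AM accumulation in A2780/ADR cells (30,000/well, Krebs-HEPES buffer pH 7.4). Cells preincubated with compound 30 min at 37 °C, 5% CO2. Screening at 10 µM.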

[6] = Cytotoxicity against ABCG2 overexpressing MDCK-II cells assessed as reduction in cell viability measured after 72 hrs by MTT assay; type: ADME, cell-based, Canis lupus familiaris; details: dog; how it was run: as §2
[7] = Cytotoxicity against ABCB1 over expressing human A2780 cells assessed as reduction in cell viability measured after 72 hrs by MTT assay; type: ADME, cell-based; details: in the assay text read “human A2780 cells” for “ABCB1 over expressing human A2780 cells”; how it was run: as §2
[8] = Cytotoxicity against ABCB1 over expressing human A2780 ADR cells assessed as reduction in cell viability measured after 72 hrs by MTT assay; type: ADME, cell-based; details: ABCB1 overexpressing A2780 ADR cells; how it was run: as §2
[9] = Cytotoxicity against ABCC1 over expressing human NCI-H69AR cells assessed as reduction in cell viability measured after 72 hrs by MTT assay; type: ADME, cell-based; details: ABCC1 overexpressing NCI-H69AR cells; how it was run: as §2
[10] = Cytotoxicity against human A2780 cells assessed as reduction in cell viability measured after 72 hrs by MTT assay

| SMILES | IC50 [1] [µM] | Emax at 2 h (ABCG2 [2]) [%] | inhibition at 1 h, 10 µM (ABCC1) [%] | IC50 ([3]; read-out: IC50) [µM] | selectivity ratio (ABCG2 [4]) | GI50 at 72 h [5] [µM] | inhibition at 1 h, 10 µM (ABCB1) [%] | GI50 at 72 h [6] [µM] | GI50 at 72 h [7] [µM] | GI50 at 72 h [8] [µM] | GI50 at 72 h [9] [µM] | IC50 ([3]; a2780 adr) | GI50 at 72 h [10] [µM] |
| --- | --- | --- | --- | --- | --- | --- | --- | --- | --- | --- | --- | --- | --- |
| Cc1cc(Nc2ccc(C#N)cc2)nc(-c2ccccc2)n1 | 0.189 | 87 |  |  |  |  |  |  |  |  |  |  |  |
| N#Cc1ccc(Nc2cc(NCc3cccnc3)nc(-c3ccccc3)n2)cc1 | 0.373 | 91 | > 20 | 5.41 | 14.9 | 7.47 | > 20 | 5.54 |  |  |  |  |  |
| N#Cc1ccc(Nc2cc(Nc3ccc(O)cc3)nc(-c3ccccc3)n2)cc1 | 0.387 | 76 | > 20 | 4.54 |  | 5.3 | > 20 | 5.15 | 8.02 | 9.21 | 13.7 |  |  |
| CNc1cc(Nc2ccc(C#N)cc2)nc(-c2ccccc2)n1 | 0.141 | 68 |  | 25.9 | 180 | 34.1 | > 20 | 25 |  |  |  |  |  |
| N#Cc1ccc(Nc2cc(NCc3ccccn3)nc(-c3ccccc3)n2)cc1 | 0.21 | 88 |  | 3.4 | 40.8 | 9.44 | > 20 | 8.56 |  |  |  |  |  |
| N#Cc1ccc(Nc2cc(NCCCCc3ccccc3)nc(-c3ccccc3)n2)cc1 | 0.147 | 61 |  |  | 65 | 10.6 |  | 9.48 |  |  |  | Not Active |  |
| N#Cc1ccc(Nc2cc(Nc3cccc(O)c3)nc(-c3ccccc3)n2)cc1 | 0.608 | 66 | > 20 | 3.52 |  | 5.24 | > 20 | 5.12 | 3.55 | 5.91 | 11 |  |  |
| N#Cc1ccc(Nc2cc(Nc3ccc(C#N)cc3)nc(-c3ccccc3)n2)cc1 | 0.133 | 60 |  | 6.75 | 58.7 | 7.09 | > 20 | 7.78 |  |  |  |  |  |
| N#Cc1ccc(Nc2cc(Nc3ccccc3)nc(-c3ccccc3)n2)cc1 | 0.169 | 84 |  | 5.38 | 24 | 4.95 | > 20 | 4.05 |  |  |  |  |  |
| N#Cc1ccc(Nc2cc(-c3ccccc3)nc(-c3ccccc3)n2)cc1 | 4.41 | 100 |  |  | 4.96 | 25.1 |  | 21.9 |  |  |  | Not Active |  |
| CC(C)Nc1cc(Nc2ccc(C#N)cc2)nc(-c2ccccc2)n1 | 0.763 | 101 | > 20 | 6.42 |  | 5.58 | > 20 | 5.06 |  | 8.09 | 21.4 |  | 13.3 |
| CCCCNc1cc(Nc2ccc(C#N)cc2)nc(-c2ccccc2)n1 | 0.5 | 73 |  | 6.62 | 12.2 | 8.32 | > 20 | 6.08 |  |  |  |  |  |
| N#Cc1ccc(Nc2cc(NCCCc3ccccc3)nc(-c3ccccc3)n2)cc1 | 0.096 | 61 |  |  | 38.4 | 5.03 |  | 3.64 |  |  |  | Not Active |  |
| N#Cc1ccc(Nc2cc(NCc3ccncc3)nc(-c3ccccc3)n2)cc1 | 0.435 | 78 |  | 4.26 | 23.1 | 10.7 | > 20 | 10 |  |  |  |  |  |
| N#Cc1ccc(Nc2ccnc(-c3ccccc3)n2)cc1 | 0.189 |  |  |  |  |  |  |  |  |  |  |  |  |
| CCCNc1cc(Nc2ccc(C#N)cc2)nc(-c2ccccc2)n1 | 0.293 | 89 | > 20 | 5.9 |  | 8.34 | > 20 | 6.56 |  | 12.3 | 23 |  | 15.1 |
| N#Cc1ccc(Nc2cc(NCc3ccccc3)nc(-c3ccccc3)n2)cc1 | 0.283 | 99 |  | 4.47 | 38 | 4.19 | > 20 | 10.7 |  |  |  |  |  |
| CCc1c2c(nc3ccc(O)cc13)-c1cc3c(c(=O)n1C2)COC(=O)[C@]3(O)CC [7-ETHYL-10-HYDROXYCAMPTOTHECIN] |  |  |  |  |  | 0.139 |  |  |  |  |  |  |  |
